Laboratory results from ChEMBL document CHEMBL4842351, “Synthesis and evaluation of novel and potent protease activated receptor 4 (PAR4) antagonists based on a quinazolin-4(3H)-one scaffold” (Eur J Med Chem, 2021).
The source made the active and inactive calls. The calls are words filed in the database; no cut-off is given here.

Key:
[1] = target: T1, Proteinase-activated receptor 4 (Homo sapiens) (UniProt Q96RI0); experiment: Antagonist activity at PAR4 in human platelet-rich plasma assessed as inhibition of PAR4 AP AYPGKF-NH2-induced platelet aggregation at 0.2 uM by photo-turbidimetry assay relative to control; assay type: functional
T1 sequence (whole entry): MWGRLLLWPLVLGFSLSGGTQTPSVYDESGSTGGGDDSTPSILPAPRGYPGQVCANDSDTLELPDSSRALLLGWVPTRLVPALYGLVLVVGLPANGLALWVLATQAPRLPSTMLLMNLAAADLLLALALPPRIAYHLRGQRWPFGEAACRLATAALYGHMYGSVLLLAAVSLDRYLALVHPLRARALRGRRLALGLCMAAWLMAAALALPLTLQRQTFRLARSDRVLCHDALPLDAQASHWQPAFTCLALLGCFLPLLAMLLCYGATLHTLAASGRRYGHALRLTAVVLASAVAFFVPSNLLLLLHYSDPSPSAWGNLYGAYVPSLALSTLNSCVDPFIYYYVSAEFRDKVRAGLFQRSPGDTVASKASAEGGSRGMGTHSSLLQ
In short: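 Human PRP from donated blood, spun at 160×g for 15 min, then adjusted to 3×10⁸/mL with PPP (2000×g, 15 min). Compound or saline vehicle preincubated with PRP for 5 min at 37 °C. Aggregation induced by AYPGKF-NH₂; maximal aggregation measured by light transmittance for 5 min. Percent inhibition at a single point; IC50 from ≥5 concentrations by curve fitting.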

[2] = target: T2, Proteinase-activated receptor 4 (Homo sapiens, UniProt Q96RI0); experiment: Antagonist activity at human PAR4 expressed in Ga15-HEK293 cells assessed as reduction in PAR4 AP AYPGKF-NH2-induced cytosolic calcium incubated for 24 hrs by FLIPR - calcium mobilization assay; assay type: functional, cell-based
T2 sequence (Q96RI0 whole entry): T1 sequence (whole entry)
In short: (§1)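 HEK293/Gα15 cells stably expressing human PAR1, PAR2 or PAR4, seeded at 45,000 cells/well and grown for 24 h at 37 °C, 5% CO₂. Cells loaded with calcium dye for 60 min at 37 °C in the dark. Compounds diluted from DMSO in HBSS and preincubated in the dark at room temperature. Agonists: SFFLRR (PAR1), 2-furoyl-LIGRLO-NH₂ (PAR2), AYPGKF-NH₂ (PAR4). Fluorescence read on FLIPR; 10-point half-log curves; mean of ≥2 determinations.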

[3] = target: T3, Proteinase-activated receptor 1 (Homo sapiens, UniProt P25116); experiment: Antagonist activity at human PAR1 expressed in Ga15-HEK293 cells assessed as reduction in PAR1 AP SFFLRR-NH2-induced cytosolic calcium incubated for 24 hrs by FLIPR - calcium mobilization assay; assay type: functional, cell-based; in short: as §1
T3 sequence (P25116 whole entry): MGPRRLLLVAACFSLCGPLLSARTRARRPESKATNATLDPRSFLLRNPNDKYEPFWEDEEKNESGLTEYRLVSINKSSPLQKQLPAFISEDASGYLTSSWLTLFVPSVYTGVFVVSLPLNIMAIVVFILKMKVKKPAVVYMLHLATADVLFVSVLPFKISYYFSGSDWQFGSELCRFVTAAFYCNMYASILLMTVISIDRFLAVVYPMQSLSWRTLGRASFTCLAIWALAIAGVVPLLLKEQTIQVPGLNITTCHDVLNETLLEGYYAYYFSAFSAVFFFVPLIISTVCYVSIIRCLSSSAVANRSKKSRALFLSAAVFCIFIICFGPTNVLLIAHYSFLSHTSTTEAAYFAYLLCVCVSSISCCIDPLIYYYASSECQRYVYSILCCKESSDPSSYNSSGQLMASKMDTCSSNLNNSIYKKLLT

[4] = target: T4, Proteinase-activated receptor 2 (Homo sapiens, UniProt P55085); experiment: Antagonist activity at human PAR2 expressed in Ga15-HEK293 cells assessed as reduction in PAR2 AP 2-furoyl-LIGRLO-NH2-induced cytosolic calcium incubated for 24 hrs by FLIPR - calcium mobilization assay; assay type: functional, cell-based; in short: as §1
T4 sequence (P55085 whole entry): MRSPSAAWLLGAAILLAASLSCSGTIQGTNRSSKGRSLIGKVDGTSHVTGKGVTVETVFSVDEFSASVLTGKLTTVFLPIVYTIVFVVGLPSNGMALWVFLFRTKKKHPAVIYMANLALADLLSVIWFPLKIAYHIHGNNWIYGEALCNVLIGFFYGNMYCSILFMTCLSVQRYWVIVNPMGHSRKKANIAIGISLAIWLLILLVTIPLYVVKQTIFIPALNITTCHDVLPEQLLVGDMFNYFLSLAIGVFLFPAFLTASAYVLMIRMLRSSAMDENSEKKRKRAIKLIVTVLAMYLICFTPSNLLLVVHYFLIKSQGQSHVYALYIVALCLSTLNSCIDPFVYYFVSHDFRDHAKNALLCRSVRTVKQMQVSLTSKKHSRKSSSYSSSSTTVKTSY

[5] = Metabolic stability in human liver microsomes assessed as half life incubated for 60 mins by LC-MS/MS analysis; assay type: ADME, Microsome
[6] = Metabolic stability in human liver microsomes assessed as intrinsic clearance incubated for 60 mins by LC-MS/MS analysis; assay type: ADME, Microsome; conditions: 1 h
[7] = Metabolic stability in rat liver microsomes assessed as half life incubated for 60 mins by LC-MS/MS analysis; assay type: ADME, Microsome
In short: (§2)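 Human, rat or mouse liver microsomes in potassium phosphate buffer at pH ~7.4, warmed to 37 °C with compound (DMSO stock diluted in acetonitrile). Reaction started with NADPH; no-NADPH negative controls. Aliquots taken at 0 and 60 min, quenched in ice-cold acetonitrile with internal standard, and parent measured by LC/MS/MS. t1/2 = 0.693/k from ln concentration vs time; CLint derived from t1/2. Triplicate; mean ± SD.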

[8] = Metabolic stability in rat liver microsomes assessed as intrinsic clearance incubated for 60 mins by LC-MS/MS analysis; assay type: ADME, Microsome; conditions: 1 h; in short: as §2
[9] = Metabolic stability in mouse liver microsomes assessed as half life incubated for 60 mins by LC-MS/MS analysis; assay type: ADME, Microsome; in short: as §2
[10] = Metabolic stability in mouse liver microsomes assessed as intrinsic clearance incubated for 60 mins by LC-MS/MS analysis; assay type: ADME, Microsome; conditions: 1 h; in short: as §2
[11] = Cytotoxicity against HEK293T cells assessed as cell viability at 1 uM incubated for 48 hrs by CCK-8 assay; assay type: cell-based, HEK-293T; conditions: human, read-out: Activity
In short: (§3)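 HEK293 cells in exponential growth, 4000/well, left to adhere overnight, then exposed to three compound concentrations for 48 h. Equal-volume DMSO served as control. CCK-8 added for 2 h at 37 °C in the dark, absorbance read at 450 nm. Viability = OD sample/OD control × 100; mean ± SD, n=3.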

[12] = Cytotoxicity against HEK293T cells assessed as cell viability at 10 uM incubated for 48 hrs by CCK-8 assay; assay type: cell-based, HEK-293T; conditions: human, read-out: Activity; in short: as §3
[13] = Cytotoxicity against HEK293T cells assessed as cell viability at 20 uM incubated for 48 hrs by CCK-8 assay; assay type: cell-based, HEK-293T; conditions: human, read-out: Activity; in short: as §3
Platelet [14] = experiment: Antiplatelet activity against AYPGKF-NH2-induced human platelet in platelet rich plasma assessed as inhibition of platelet aggregation at 10 uM by photo-turbidimetry method; assay type: functional, cell-based
In short: (§4)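 Human PRP prepared as for the aggregation assay and adjusted to 3×10⁸/mL. Compound preincubated for 5 min at 37 °C, then aggregation triggered by AYPGKF, SFLLRN, collagen, ADP or U46619. Maximum percent inhibition taken from 5 min light-transmittance traces. Mean ± SD, n=3.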

Platelet [15] = experiment: Antiplatelet activity against SFLLRN-NH2-induced human platelet in platelet rich plasma assessed as inhibition of platelet aggregation at 10 uM by photo-turbidimetry method; assay type: functional, cell-based; in short: as §4
Platelet [16] = experiment: Antiplatelet activity against collagen-induced human platelet aggregation in platelet in platelet rich plasma assessed as inhibition of platelet aggregation at 10 uM by photo-turbidimetry method; assay type: functional, cell-based; in short: as §4
Platelet [17] = experiment: Antiplatelet activity against ADP-induced human platelet aggregation in platelet in platelet rich plasma assessed as inhibition of platelet aggregation at 10 uM by photo-turbidimetry method; assay type: functional, cell-based; in short: as §4
Platelet [18] = experiment: Antiplatelet activity against U46619-induced human platelet aggregation in platelet in platelet rich plasma assessed as inhibition of platelet aggregation at 10 uM by photo-turbidimetry method; assay type: functional, cell-based; in short: as §4

With `Cc1cc(-c2nc3c(Cl)cc(OCCNS(=O)(=O)c4ccccc4)cc3s2)c2ncn(C)c(=O)c2c1` the inhibition [1] was 17.9%.

`COc1cc(F)c2nc(-c3cc(C)cc4c(=O)n(C(C)C)cnc34)sc2c1` showed an inhibition [1] of 10.2%.

For `Cc1cc(-c2nc3c(Cl)cc(OCCNS(=O)(=O)c4ccc(Cl)cc4)cc3s2)c2ncn(C)c(=O)c2c1`, the inhibition [1] was 32.3%.

Compound `COc1ccccc1-c1cc(C)cc2c(=O)n(C)cnc12` has an inhibition [1] of 17.4%.

`Cc1cc(-c2nc3c(s2)CCCC3)c2nc[nH]c(=O)c2c1` showed an inhibition ([1]; filed as antagonist) of 41.6%.

Compound `Cc1cc(-c2nc3c(s2)CCCC3)c2ncn(C)c(=O)c2c1` has an IC50 [2] of 5.7 nM, an IC50 [3] of over 3160 nM and an IC50 [4] of over 1000 nM.

Compound `CCOCn1cnc2c(-c3nc4c(s3)CCCC4)cc(C)cc2c1=O` has an inhibition [1] of 15.1%.

`Cc1cc(-c2nccs2)c2ncn(C)c(=O)c2c1` gave an inhibition [1] of 7.1%.

With `Cc1ccc(S(=O)(=O)NCCOc2cc(Cl)c3nc(-c4cc(C)cc5c(=O)n(C)cnc45)sc3c2)cc1` the inhibition [1] was 30.5%.

For `CCn1cnc2c(-c3nc4c(F)cc(OC)cc4s3)cc(C)cc2c1=O`, the inhibition [1] was 18.8%.

Compound `Cc1cc(-c2nc3c(Cl)cc(OCCNC(=O)OC(C)(C)C)cc3s2)c2ncn(C)c(=O)c2c1` has an inhibition ([1]; filed as antagonist) of 54.1%.

With `Cc1cc(-c2cc3ccccc3o2)c2ncn(C)c(=O)c2c1` the inhibition ([1]; filed as antagonist) was 44.4%.

In the case of `Cc1cc(-c2nc3c(Cl)cc(OCCNS(=O)(=O)c4ccc(Cl)cc4Cl)cc3s2)c2ncn(C)c(=O)c2c1`, the inhibition ([1]; filed as antagonist) is reported as 47.1%.

`Cc1cc(-c2ccccc2F)c2ncn(C)c(=O)c2c1` gave an inhibition [1] of 16%.

With `CCCCc1cc(-c2nc3c(s2)CCCC3)c2ncn(C)c(=O)c2c1` the inhibition [1] was 25.7%.

Work on `CCc1cc(-c2nc3c(s2)CCCC3)c2ncn(C)c(=O)c2c1` yielded an inhibition [1] of 25.7%.

Compound `COc1cc(F)c2nc(-c3cccc4c(=O)n(C)cnc34)sc2c1` has an inhibition [1] of 18.7%.

For `COc1cc(F)c2nc(-c3cc(C)cc4c(=O)n(C)cnc34)sc2c1`, the IC50 [2] was 3.2 nM, the IC50 [3] was over 3160 nM and the IC50 [4] was over 1000 nM.

In the case of `Cc1cc(-c2nc3c(Cl)cc(OCCNS(=O)(=O)c4ccc(C(F)(F)F)cc4)cc3s2)c2ncn(C)c(=O)c2c1`, the IC50 [2] is reported as 1.2 nM, the IC50 [3] is reported as over 3160 nM and the IC50 [4] is reported as over 1000 nM. For the same compound, the half-life [5] was 7.4 h, the CLH [6] was 3.51 mL/min/g and the half-life [7] was 5.38 h. For the same compound, the CLH [8] was 7.73 mL/min/g, the half-life [9] was 7.13 h and the CLH [10] was 12.8 mL/min/g. For the same compound, the viability at 48 h, 1 µM [11] was 87.7%, the viability at 48 h, 10 µM [12] was 76.8% and the viability at 48 h, 20 µM [13] was 61.8%. The Activity (Platelet [14]) was “Active”, the Activity (Platelet [15]) was “inactive” and the Activity (Platelet [16]) was “inactive”. The Activity (Platelet [17]) was “inactive” and the Activity (Platelet [18]) was “inactive”.

Work on `Cc1cc(-c2cccnc2)c2ncn(C)c(=O)c2c1` yielded an inhibition [1] of 1.8%.

`Cc1cc(-c2nc3c(Cl)cc4c(c3s2)OCCO4)c2ncn(C)c(=O)c2c1` gave an inhibition [1] of 35.7%.
